Drawing on ChEMBL document CHEMBL1144940 (J Med Chem, 2003), this text covers Activity, EC50 and Ki for 5 compounds.

Experiment [1] deals with T1, Melanocortin receptor 5 (Homo sapiens, UniProt P33032). Description: Agonist activity against human Melanocortin 5 receptor at 10 uM.
For experiment [2], the target named is T2, Melanocortin receptor 3 (Homo sapiens, UniProt P41968). Description: Agonist activity against human Melanocortin 3 receptor at 10 uM.
In experiment [3] the target is T3, Melanocortin receptor 4 (Homo sapiens, UniProt P32245). The experiment is described as follows: Agonist activity against human Melanocortin 4 receptor at 10 uM.
In experiment [4] the target is T3, Melanocortin receptor 4. The experiment is described as follows: Intracellular cAMP accumulation in Melanocortin 4 receptor functional assay. On the technique in general: Changes in cAMP serve as a functional read-out for many G protein-coupled receptors.
Experiment [5] deals with T1, Melanocortin receptor 5. The experiment is described as follows: Binding affinity against human Melanocortin 5 receptor by gamma-MCH displacement. The procedure, abridged: (§1)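 Competition binding on intact HEK293 cells stably expressing the human receptor, seeded 50000 cells/well 48 h earlier. Lysates were gamma-counted. Ki came from competition curves; mean of duplicate experiments in triplicate.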

Experiment [6] has as its target T1, Melanocortin receptor 5. The experiment is described as follows: Intracellular cAMP accumulation in human Melanocortin 5 receptor functional assay.
Experiment [7] concerns the target T3, Melanocortin receptor 4. The experiment is described as follows: Binding affinity against Melanocortin 4 receptor by gamma-MCH displacement. The procedure, abridged:
as §1

Experiment [8] deals with T2, Melanocortin receptor 3. Description: Intracellular cAMP accumulation in human Melanocortin 3 receptor functional assay.
Experiment [9] addresses T2, Melanocortin receptor 3. The experiment is described as follows: Binding affinity against human Melanocortin 3 receptor by gamma-MCH displacement. The procedure, abridged: as §1

T2 sequence (P41968 whole entry): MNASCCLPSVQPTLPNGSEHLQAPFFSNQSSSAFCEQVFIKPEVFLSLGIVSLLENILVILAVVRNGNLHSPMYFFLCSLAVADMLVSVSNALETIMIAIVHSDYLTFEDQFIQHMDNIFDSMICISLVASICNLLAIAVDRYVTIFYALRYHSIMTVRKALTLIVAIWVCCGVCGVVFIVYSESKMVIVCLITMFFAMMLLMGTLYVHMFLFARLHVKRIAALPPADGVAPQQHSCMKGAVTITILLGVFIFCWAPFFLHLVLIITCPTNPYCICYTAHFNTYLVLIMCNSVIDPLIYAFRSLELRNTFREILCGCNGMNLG
T3 sequence (P32245 whole entry): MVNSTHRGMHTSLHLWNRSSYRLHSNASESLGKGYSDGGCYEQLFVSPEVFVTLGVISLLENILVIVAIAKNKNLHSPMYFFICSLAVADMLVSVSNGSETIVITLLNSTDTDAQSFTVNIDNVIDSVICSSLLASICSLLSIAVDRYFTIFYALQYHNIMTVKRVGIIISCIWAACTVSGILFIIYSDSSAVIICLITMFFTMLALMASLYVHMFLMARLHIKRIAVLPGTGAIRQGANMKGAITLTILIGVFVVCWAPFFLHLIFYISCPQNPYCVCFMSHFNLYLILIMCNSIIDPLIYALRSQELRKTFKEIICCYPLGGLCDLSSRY
T1 sequence (P33032 whole entry): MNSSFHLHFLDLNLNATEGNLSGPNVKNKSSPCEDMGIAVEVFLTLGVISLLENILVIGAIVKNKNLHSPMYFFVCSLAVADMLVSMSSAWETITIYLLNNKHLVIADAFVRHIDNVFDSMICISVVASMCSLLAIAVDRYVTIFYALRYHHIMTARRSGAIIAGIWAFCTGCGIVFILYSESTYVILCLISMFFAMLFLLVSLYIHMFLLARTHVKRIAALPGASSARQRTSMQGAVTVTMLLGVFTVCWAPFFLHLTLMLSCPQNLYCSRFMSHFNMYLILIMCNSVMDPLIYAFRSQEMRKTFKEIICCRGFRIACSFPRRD

Regarding `CCCC[C@H](NC(=O)[C@@H](NC(=O)[C@@H](N)Cc1ccc(O)cc1)C(C)C)C(=O)NCC(=O)N[C@@H](CCN)C(=O)N[C@@H](Cc1ccccc1)C(=O)N[C@@H](CCCN=C(N)N)C(=O)N[C@H](Cc1ccc2ccccc2c1)C(=O)N[C@@H](CC(=O)O)C(=O)N[C@@H](CCCN=C(N)N)C(=O)N[C@@H](Cc1ccccc1)C(=O)NCC(N)=O`, the Activity at Melanocortin receptor 5 [1] came to 100%.

Consider `CCCC[C@H](NC(=O)[C@@H](NC(=O)[C@@H](N)Cc1ccc(O)cc1)C(C)C)C(=O)N[C@H]1CC(=O)NCCCC[C@H](C(=O)N[C@@H](CCCN=C(N)N)C(=O)N[C@@H](Cc2ccccc2)C(=O)NCC(N)=O)NC(=O)[C@@H](Cc2c[nH]c3ccccc23)NC(=O)[C@H](CCCN=C(N)N)NC(=O)[C@@H](Cc2ccccc2)NC(=O)[C@H](Cc2c[nH]cn2)NC1=O`, for which the Activity on Melanocortin receptor 5 [1], at Melanocortin receptor 3 [2] and at Melanocortin receptor 4 [3] was 100% throughout.

For the compound `CC(C)[C@H](NC(=O)[C@@H](N)Cc1ccc(O)cc1)C(=O)N[C@@H]1CSSC[C@@H](C(=O)N[C@@H](CCCN=C(N)N)C(=O)N[C@@H](Cc2ccccc2)C(=O)NCC(N)=O)NC(=O)[C@H](Cc2c[nH]c3ccccc23)NC(=O)[C@H](CCCN=C(N)N)NC(=O)[C@@H](Cc2ccccc2)NC(=O)[C@H](Cc2c[nH]cn2)NC(=O)CNC1=O`, the Activity on Melanocortin receptor 5 [1] came to 16%; at Melanocortin receptor 3 [2], 93%; on Melanocortin receptor 4 [3] it was 92%.

Broadly, the EC50 is the concentration at which the effect is half-maximal. Low values mean an effect from little substance, high ones a need for much substance. In general, Ki refers to the equilibrium dissociation constant of an inhibitor or competing ligand from its target. High values mean a looser hold on the target, low ones a stronger hold on the target. For `CCCC[C@H](NC(=O)[C@@H](NC(=O)[C@@H](N)Cc1ccc(O)cc1)C(C)C)C(=O)NCC(=O)N[C@@](C)(Cc1ccccc1)C(=O)N[C@@H](Cc1ccccc1)C(=O)N[C@@H](CCCN=C(N)N)C(=O)N[C@H](Cc1ccc2ccccc2c1)C(=O)N[C@@H](CC(=O)O)C(=O)N[C@@H](CCCN=C(N)N)C(=O)N[C@@H](Cc1ccccc1)C(=O)NCC(N)=O`, the EC50 at Melanocortin receptor 4 [4] turned out to be 53 nM; on Melanocortin receptor 5 [6], 210 nM; at Melanocortin receptor 3 [8], 150 nM. Besides, the Ki came out at 3300 nM on Melanocortin receptor 5 [5], 1300 nM on Melanocortin receptor 4 [7] and 1400 nM at Melanocortin receptor 3 [9]. For the same compound, the values for the Activity at Melanocortin receptor 5 [1], on Melanocortin receptor 3 [2] and on Melanocortin receptor 4 [3] were 40%, 40% and 80%, respectively.

As for `CCCC[C@H](NC(=O)[C@@H](NC(=O)[C@@H](N)Cc1ccc(O)cc1)C(C)C)C(=O)NCC(=O)N[C@@H](Cc1c[nH]cn1)C(=O)N[C@@H](Cc1ccccc1)C(=O)N[C@@H](CCCN=C(N)N)C(=O)N[C@H](Cc1ccc2ccccc2c1)C(=O)N[C@@H](CC(=O)O)C(=O)N[C@@H](CCCN=C(N)N)C(=O)N[C@@H](Cc1ccccc1)C(=O)NCC(N)=O`, the results for the EC50 at Melanocortin receptor 4 [4], at Melanocortin receptor 5 [6] and at Melanocortin receptor 3 [8] were above 10000 nM, 28 nM and 2400 nM, respectively. The Ki was determined as 17 nM at Melanocortin receptor 5 [5], 1.5 nM at Melanocortin receptor 4 [7] and 15 nM on Melanocortin receptor 3 [9]. Also, the Activity on Melanocortin receptor 5 [1] was determined as 80%; at Melanocortin receptor 3 [2], 31%.
